Source: PubChem BioAssay
Activity calls are given as the source filed them.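 The calls were made as follows, unless noted: active = duplicate-averaged activation above buffer control mean plus 5 SD of those controls; inactive = the rest.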

Columns and labels:
[1] = thallium flux activation in parental CHO cells, counter-screen for KCNQ1 potentiator project (AID 493006); settings: parental CHO-K1 cells, FluxOR thallium flux, at 10 µM; active compounds read high
How it was run: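 Test system: parental CHO-K1 cells, FluxOR dye-loaded / Probe or stimulus: potassium plus thallium depolarizing stimulus, 5x stock 12.5 mM K2SO4, Tl2SO4 / Timing: overnight 37 °C plating, 90 min dye, 20 min dark compound / Measured by: kinetic thallium-flux fluorescence / Read-out: max-minus-min fluorescence over baseline, percent of buffer-to-R-L3 span / Benchmarks: buffer and R-L3 controls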

[2] = biological target: Potassium voltage-gated channel subfamily KQT member 1 (Homo sapiens) (UniProt P51787); test: KCNQ1 potassium channel potentiators, confirmation, FluxOR thallium flux, CHO cells, duplicates (AID 493007;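 active = potentiation averaged over duplicate wells exceeding buffer-only control mean by more than 3 SD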;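 as to outcome: cells depolarized by a potassium plus thallium sulfate stimulus after compound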;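 as to potentiation: 0% = buffer-only wells and 100% = R-L3 activator control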); settings: KCNQ1 cell line, FluxOR thallium flux fluorescence, at 10 µM; active compounds read high, % of reference activator effect, buffer zero
How it was run: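 Assay system: CHO cells carrying KCNQ1 | Controls: Buffer and R-L3 controls | Schedule: FluxOR dye loading 90 min, compound exposure 20 min, room temperature | Read-out: Baseline-normalized fluorescence change, percent of buffer-to-R-L3 range | Replicates: Each compound tested in duplicate | Technique: Kinetic thallium influx fluorescence with FluxOR dye, 10 s baseline, 110 s post-stimulus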

[3] = biological target: Potassium voltage-gated channel subfamily KQT member 2 (Rattus norvegicus) (UniProt O88943); test: rat KCNQ2 channel potentiation, selectivity assay for KCNQ1 potentiator project, KCNQ2-CHO-K1 cells (AID 493009;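 active = mean duplicate potentiation above the buffer control mean plus 5 SD of buffer wells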;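 also: assay conditions were tuned for KCNQ1 rather than KCNQ2 modulators; signal is max minus min fluorescence divided by baseline after thallium stimulus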); settings: FluxOR thallium flux fluorescence, at 10 µM; active compounds read high, scaled: buffer 0, activator control 100
[4] = biological target: Potassium voltage-gated channel subfamily KQT member 1 (Homo sapiens) (UniProt P51787); test: KCNQ1 channel current potentiators, confirmation, orthogonal assay for KCNQ1 potentiator project, IonWorks patch clamp, KCNQ1-CHO cells (AID 493184;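 active = current rise at least 3 SD above the untreated control mean in each of two repeat wells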); settings: automated patch clamp current, at 10 µM; active compounds read high
How it was run: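 Material: KCNQ1-expressing CHO cells; doses: 10 µM final, single point; probe or stimulus: voltage step from -90 mV holding to +40 mV, 2,000 ms; signal: automated voltage clamp, amphotericin B perforated patch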

[5] = biological target: Potassium voltage-gated channel subfamily E member 1 (Homo sapiens) + Potassium voltage-gated channel subfamily KQT member 1 (Homo sapiens) (UniProt P15382+P51787); test: KCNQ1/KCNE1 complex potentiators, confirmation, selectivity assay for KCNQ1 potentiator project, thallium flux, CHO-K1 KCNQ1/E1 cells (AID 493186;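 active = mean duplicate activation above the buffer control mean plus 5 SD of those controls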;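 as to activation: 0% = assay buffer control and 100% = R-L3 activator control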); settings: FluxOR thallium flux, at 10 µM; active compounds read high
How it was run: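 Test system: CHO-K1 cells with KCNQ1/E1. Times: 90-min dye loading then 20-min compound exposure, both at room temperature. Measured by: kinetic FluxOR thallium-flux fluorescence, 10 s baseline plus 110 s after stimulus. Repeats: duplicate wells per compound.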

Sequence of Potassium voltage-gated channel subfamily KQT member 2 (Rattus norvegicus) (O88943 whole entry, looked up): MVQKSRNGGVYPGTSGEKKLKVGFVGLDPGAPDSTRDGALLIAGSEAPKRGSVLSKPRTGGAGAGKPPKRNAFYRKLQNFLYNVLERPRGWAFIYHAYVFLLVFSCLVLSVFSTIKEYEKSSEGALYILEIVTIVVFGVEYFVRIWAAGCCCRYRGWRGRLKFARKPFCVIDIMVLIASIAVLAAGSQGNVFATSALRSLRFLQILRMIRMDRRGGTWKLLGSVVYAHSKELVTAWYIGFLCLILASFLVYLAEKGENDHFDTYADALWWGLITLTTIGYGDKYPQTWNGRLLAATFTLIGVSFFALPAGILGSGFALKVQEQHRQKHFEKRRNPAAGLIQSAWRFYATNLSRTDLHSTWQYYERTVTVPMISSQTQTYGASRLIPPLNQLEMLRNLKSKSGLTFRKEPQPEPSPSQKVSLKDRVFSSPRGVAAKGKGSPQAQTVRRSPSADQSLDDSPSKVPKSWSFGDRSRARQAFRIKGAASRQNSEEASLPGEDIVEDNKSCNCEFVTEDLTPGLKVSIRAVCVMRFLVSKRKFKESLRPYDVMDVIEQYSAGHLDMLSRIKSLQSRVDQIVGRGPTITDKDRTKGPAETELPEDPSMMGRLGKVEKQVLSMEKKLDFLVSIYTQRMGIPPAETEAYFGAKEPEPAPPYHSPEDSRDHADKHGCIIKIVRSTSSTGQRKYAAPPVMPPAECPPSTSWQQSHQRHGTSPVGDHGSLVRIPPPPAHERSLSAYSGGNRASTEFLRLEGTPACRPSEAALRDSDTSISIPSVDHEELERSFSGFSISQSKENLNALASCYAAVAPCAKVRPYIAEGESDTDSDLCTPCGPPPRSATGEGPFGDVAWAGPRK
Sequence of Potassium voltage-gated channel subfamily KQT member 1 (Homo sapiens) (P51787 whole entry, looked up): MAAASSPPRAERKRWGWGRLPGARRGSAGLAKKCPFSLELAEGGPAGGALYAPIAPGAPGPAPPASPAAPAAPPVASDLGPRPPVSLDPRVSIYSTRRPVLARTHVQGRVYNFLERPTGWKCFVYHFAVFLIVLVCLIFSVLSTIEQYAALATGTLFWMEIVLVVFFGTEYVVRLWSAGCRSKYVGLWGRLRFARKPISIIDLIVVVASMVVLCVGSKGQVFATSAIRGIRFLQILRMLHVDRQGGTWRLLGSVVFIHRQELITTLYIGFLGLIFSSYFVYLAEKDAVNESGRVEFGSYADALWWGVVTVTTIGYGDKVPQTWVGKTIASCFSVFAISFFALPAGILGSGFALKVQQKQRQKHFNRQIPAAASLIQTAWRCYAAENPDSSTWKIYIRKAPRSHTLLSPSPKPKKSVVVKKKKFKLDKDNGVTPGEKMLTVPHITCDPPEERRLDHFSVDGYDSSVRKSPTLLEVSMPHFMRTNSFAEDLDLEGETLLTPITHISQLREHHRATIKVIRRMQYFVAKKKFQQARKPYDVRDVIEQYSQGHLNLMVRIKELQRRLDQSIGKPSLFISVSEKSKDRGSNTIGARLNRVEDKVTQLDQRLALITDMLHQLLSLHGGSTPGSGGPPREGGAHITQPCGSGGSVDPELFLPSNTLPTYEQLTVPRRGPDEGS
Sequence of Potassium voltage-gated channel subfamily E member 1 (Homo sapiens) + Potassium voltage-gated channel subfamily KQT member 1 (Homo sapiens) (P51787 whole entry, looked up): as the sequence (P51787 whole entry, looked up) above

Cc1ccc(C(=O)NC(=S)N2CCN(c3ccccc3F)CC2)cc1
inactive: outcome [1] | outcome [2] | outcome [3] | outcome [4] | outcome [5]

CNCC/C=C1/c2ccccc2CSc2ccccc21
inactive: outcome [1] | outcome [2] | outcome [3] | outcome [4] | outcome [5]

C/C(=N\Nc1cccc2cccnc12)c1ccc[nH]1
inactive: outcome [1] | outcome [3] | outcome [4] | outcome [5]
active: potentiation [2] 30%

O=C(NC(=S)Nc1ccc2c(c1)OCCO2)c1cccc2ccccc12
inactive: outcome [1] | outcome [2] | outcome [3] | outcome [4] | outcome [5]

Cn1c(=O)cc(NCc2ccccc2)[nH]c1=O
inactive: outcome [1] | outcome [2] | outcome [3] | outcome [4] | outcome [5]

CCCOc1ccc(C(=O)NNC(=S)NC(=O)c2cc(-c3ccccc3)nc3ccccc23)cc1
inactive: outcome [1] | outcome [3] | outcome [4] | outcome [5]
active: potentiation [2] 23.5%

Cn1cc(C(=O)N/N=C/c2ccc([N+](=O)[O-])cc2)c2ccccc21
inactive: outcome [1] | outcome [2] | outcome [3] | outcome [4] | outcome [5]

O=C1C(=O)N(CCCc2ccccc2)c2ccccc21
inactive: outcome [1] | outcome [2] | outcome [3] | outcome [4] | outcome [5]

COc1ccc(C(=O)/C=C/C(=O)N(CC(=O)NC2CCCCC2)Cc2cccs2)c(O)c1
inactive: outcome [1] | outcome [2] | outcome [3] | outcome [4] | outcome [5]

N#Cc1ccc(Cl)cc1NC(=O)COC(=O)[C@H](CCC(N)=O)NC(=O)c1ccc(F)cc1
inactive: outcome [1] | outcome [2] | outcome [3] | outcome [4] | outcome [5]

Cc1ccc(NC(=S)NC(=O)c2ccc(-c3ccccc3)cc2)c(C)c1
inactive: outcome [1] | outcome [2] | outcome [3] | outcome [4] | outcome [5]

CCOc1cccc2sc(NC(=O)c3ccc(Br)s3)nc12
inactive: outcome [1] | outcome [2] | outcome [3] | outcome [4] | outcome [5]

CS(=O)(=O)N1CCc2cc(-c3csc(NC(=O)C(c4ccccc4)c4ccccc4)n3)ccc21
inactive: outcome [1] | outcome [2] | outcome [3] | outcome [4] | outcome [5]

COC(=O)N/N=C/c1cc(C)n(-c2ccc(Br)cc2)c1C
inactive: outcome [1] | outcome [2] | outcome [3] | outcome [4] | outcome [5]

O=C(COc1ccccc1)NC(=S)Nc1ccc(Br)cn1
inactive: outcome [1] | outcome [4]
active: potentiation [2] 41.5% | potentiation [3] 206% | activation [5] 20.3%

COc1ccc(-c2nn(-c3ccccc3)cc2C(=O)NC(=S)NNC(=O)c2ccncc2)cc1
inactive: outcome [1] | outcome [3] | outcome [4] | outcome [5]
active: potentiation [2] 17.5%

OCCN1CCN(c2nc(-c3ccccc3)nc3c2oc2ccccc23)CC1
inactive: outcome [1] | outcome [2] | outcome [3] | outcome [4] | outcome [5]

O=C(N/C(=C\c1ccc([N+](=O)[O-])cc1)C(=O)N1CCCCC1)c1ccco1
inactive: outcome [1] | outcome [2] | outcome [3] | outcome [4] | outcome [5]

Cc1ccc2cc(/C=N/NC(=O)CN3CCCCC3)c(Cl)nc2c1
inactive: outcome [1] | outcome [2] | outcome [3] | outcome [4] | outcome [5]

O=C(NC1(O)C(=O)c2ccccc2C1=O)c1ccc(C(F)(F)F)cc1
inactive: outcome [1] | outcome [2] | outcome [4] | outcome [5]
active: potentiation [3] 148%

CC(=O)/C=C/c1ccc2ccccc2n1
inactive: outcome [1] | outcome [2] | outcome [3] | outcome [4] | outcome [5]

COc1ccc(-c2csc(NC(=S)NC(=O)c3cccs3)n2)cc1Br
inactive: outcome [1] | outcome [2] | outcome [3] | outcome [4] | outcome [5]

Cc1cccc(NC(=O)c2cccc(NC(=O)Cc3cccs3)c2)c1
active: potentiation [2] 17.5%
inactive: outcome [1] | outcome [3] | outcome [4] | outcome [5]

CCN(C(=O)c1cc2c(=O)[nH]c3ccc(C)cc3c2s1)c1ccccc1F
active: potentiation [2] 25%
inactive: outcome [1] | outcome [3] | outcome [4] | outcome [5]

O=C(NCc1ccccn1)C1CCN(Cc2cccc(OCc3ccccc3)c2)CC1
inactive: outcome [1] | outcome [2] | outcome [3] | outcome [4] | outcome [5]

NC(=Nc1ccc(Cl)cc1)c1ccccc1
inactive: outcome [1] | outcome [2] | outcome [3] | outcome [4] | outcome [5]

CCN(Cc1ccccc1)C1CCN(Cc2ccccc2)CC1
inactive: outcome [1] | outcome [2] | outcome [3] | outcome [4] | outcome [5]

COc1ccc(CC(=O)NC(=S)Nc2cccc(C)c2)cc1
inactive: outcome [1] | outcome [2] | outcome [3] | outcome [4] | outcome [5]

CCn1c(CCNC(=O)c2ccc(Cl)cc2Cl)n[nH]c1=S
inactive: outcome [1] | outcome [2] | outcome [3] | outcome [4] | outcome [5]

O=C(NC(=S)Nc1ccccc1N1CCOCC1)c1ccc(-c2cc(Cl)ccc2Cl)o1
inactive: outcome [1] | outcome [2] | outcome [3] | outcome [4] | outcome [5]

Cc1ccc(-n2c(C)cc(/C=N/NC(=O)c3ccncc3)c2C)c(C)c1
inactive: outcome [1] | outcome [2] | outcome [3] | outcome [4] | outcome [5]

Cn1c(SCC(=O)NC2CC2)nnc1-c1cccs1
inactive: outcome [1] | outcome [2] | outcome [3] | outcome [4] | outcome [5]

Cc1nnnn1/C(=C\c1ccccc1)C(=O)OCC(=O)Nc1ccc(Cl)cc1F
inactive: outcome [1] | outcome [2] | outcome [3] | outcome [4] | outcome [5]

CS(=O)(=O)c1ccc(Cl)c(NC(=O)c2cc(S(=O)(=O)N3CCOCC3)ccc2N2CCCC2)c1
inactive: outcome [1] | outcome [2] | outcome [3] | outcome [4] | outcome [5]

Cc1[nH][nH]c(=O)c1C(c1ccc(-c2ccc(Cl)c(Cl)c2)o1)c1c(C)[nH][nH]c1=O
active: potentiation [2] 30%
inactive: outcome [1] | outcome [3] | outcome [4] | outcome [5]

Cc1ccc(C(=O)C2=C(O)C(=O)N(CCCN3CCOCC3)C23C(=O)N(C)c2ccccc23)o1 (stereo not given)
inactive: outcome [1] | outcome [2] | outcome [3] | outcome [4] | outcome [5]

O=C(NC(=S)Nc1ccc(Cl)cn1)c1cccs1
inactive: outcome [1] | outcome [2] | outcome [3] | outcome [4] | outcome [5]

Cc1ccc(NC(=S)c2nc3ccccc3s2)cc1
inactive: outcome [1] | outcome [3] | outcome [4] | outcome [5]
active: potentiation [2] 32%

O=C(NC(=S)Nc1ccccc1)c1cncc(C#Cc2ccccc2)c1
active: potentiation [2] 37%
inactive: outcome [1] | outcome [3] | outcome [4] | outcome [5]

CN(Cc1ccccc1)C(=S)NC(=O)c1ccccc1
active: potentiation [2] 21.5% | potentiation [3] 157%
inactive: outcome [1] | outcome [4] | outcome [5]

S=c1[nH]nc(-c2cccs2)n1/N=C/c1cn(-c2ccccc2)nc1-c1ccccc1
active: potentiation [2] 22%
inactive: outcome [1] | outcome [3] | outcome [4] | outcome [5]

CC(C)c1ccc(OCC(=O)NNC(=S)NC(=O)c2cccs2)c(Br)c1
active: potentiation [2] 22%
inactive: outcome [1] | outcome [3] | outcome [4] | outcome [5]

Oc1c(/C=N/c2ccccn2)sc2ccccc12
inactive: outcome [1] | outcome [3] | outcome [4] | outcome [5]
active: potentiation [2] 18%

COCc1cc(C)nc(NCCO)c1C#N
inactive: outcome [1] | outcome [2] | outcome [3] | outcome [4] | outcome [5]

O=C(NNc1cc(N2CCOCC2)nc(N2CCOCC2)n1)C12CC3CC(CC(C3)C1)C2
inactive: outcome [1] | outcome [3] | outcome [4] | outcome [5]
active: potentiation [2] 51%

CC(Sc1cccc[n+]1[O-])c1ccccc1 (stereo not given)
inactive: outcome [1] | outcome [2] | outcome [3] | outcome [4] | outcome [5]

OCCN(CCO)c1ccc(C(c2ccccc2Cl)c2ccc(N(CCO)CCO)cc2Cl)c(Cl)c1
active: potentiation [2] 34.5%
inactive: outcome [1] | outcome [3] | outcome [4] | outcome [5]

O=C1C(Nc2ccc(O)cc2)=C/C(=N/S(=O)(=O)c2cccs2)c2ccccc21
inactive: outcome [1] | outcome [3] | outcome [4] | outcome [5]
active: potentiation [2] 17.5%

O=c1cc2c(nn1Cc1c(Cl)cccc1Cl)-c1ccccc1CC2
active: potentiation [2] 24%
inactive: outcome [1] | outcome [3] | outcome [4] | outcome [5]

CCn1c(SCC(=O)Nc2ccccc2F)nnc1-c1cnccn1
inactive: outcome [1] | outcome [2] | outcome [3] | outcome [4] | outcome [5]

O=C(NC(=S)Nc1cc(C(F)(F)F)ccc1Cl)c1ccccc1
inactive: outcome [1] | outcome [2] | outcome [3] | outcome [4] | outcome [5]

Oc1c(Br)cc(Br)cc1CNc1cccc2cccnc12
active: potentiation [2] 28.5%
inactive: outcome [1] | outcome [3] | outcome [4] | outcome [5]

Cc1ccc(C(=O)CSc2nnc3c4ccccc4nc(C(C)(C)C)n23)cc1
inactive: outcome [1] | outcome [2] | outcome [3] | outcome [4] | outcome [5]

Cc1ccc(C)c(Cn2c(O)c(N=NC(=S)Nc3ccccc3F)c3ccccc32)c1
inactive: outcome [1] | outcome [2] | outcome [3] | outcome [4] | outcome [5]

Cn1cccc1C(=O)NNC(=O)COc1ccccc1F
inactive: outcome [1] | outcome [2] | outcome [3] | outcome [4] | outcome [5]

CCn1c2ccccc2c2cc(CC(N)=O)ccc21
inactive: outcome [1] | outcome [2] | outcome [3] | outcome [4] | outcome [5]

CCOc1ccc(OCCCN(C)C)cc1
inactive: outcome [1] | outcome [2] | outcome [3] | outcome [4] | outcome [5]

O=C1CCCCCN1Sc1ccccc1
active: potentiation [2] 18.5%
inactive: outcome [1] | outcome [3] | outcome [4] | outcome [5]

COc1c(Br)cc(/C=N/n2c(-c3ccccc3)n[nH]c2=S)c(O)c1Br
inactive: outcome [1] | outcome [2] | outcome [3] | outcome [4] | outcome [5]

Cc1ccc(O)c(NC(=S)NC(=O)COc2ccc(Br)cc2)c1
inactive: outcome [1] | outcome [2] | outcome [3] | outcome [4] | outcome [5]
